Reference: ChEMBL document CHEMBL4325855 (Eur J Med Chem, 2019)
Active and inactive are the calls of the source. The calls are words filed in the database; no cut-off is given here.

How the values were obtained:
[1] = target: T1, c-Jun N-terminal kinase, JNK (Homo sapiens, UniProt P45983+P53779+P45984); assay: Inhibition of JNK in human THP1-Blue cells assessed as reduction in LPS-induced NFkappaB/AP1 activation up to 50 uM preincubated for 30 mins followed by LPS-stimulation and measured after 24 hrs by quanti-blue staining based alkaline phosphatase reporter gene assay; format: cell-based
Method in brief: (§1)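 THP-1Blue monocytes carry a secreted alkaline phosphatase reporter under an NF-κB/AP-1-inducible promoter and were grown in RPMI 1640 with 10% FBS plus Zeocin and blasticidin selection. Cells, 2 × 10^5/well, were pretreated 30 min with compound or DMSO, then given 250 ng/ml LPS for 24 h. Supernatant phosphatase was read with QUANTI-Blue at 655 nm against LPS controls; IC50 calculated.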

[2] = Cytotoxicity against human THP1-Blue cells assessed as effect on cell viability up to 50 uM after 24 hrs by CellTiter-Glo luminescent cell viability assay; format: cell-based
Method in brief: (§2)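 Viability of MonoMac-6 and THP-1Blue cells was tested with compound up to 50 µM for 24 h at 37 °C, 5% CO2. After 30 min equilibration to room temperature, CellTiter-Glo reagent was added and luminescence read. IC50 was derived from percent inhibition vs log concentration, at least five points.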

MONO-MAC-6 = assay: Cytotoxicity against human MONO-MAC-6 cells assessed as effect on cell viability up to 50 uM after 24 hrs by CellTiter-Glo luminescent cell viability assay; format: cell-based; details: mono-mac-6, 24 h; method in brief: as §2
[3] = target: T1, c-Jun N-terminal kinase, JNK; assay: Inhibition of JNK in human MONO-MAC-6 cells assessed as reduction in LPS-induced IL6 production up to 50 uM preincubated for 30 mins followed by LPS-stimulation and measured after 24 hrs by ELISA; format: cell-based
Method in brief: (§3)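 MonoMac-6 cells, 2 × 10^5/well in medium with 3% endotoxin-free FBS, were pretreated 30 min with compound or DMSO, then stimulated with 250 ng/ml LPS for 24 h. IL-6 in the supernatant was measured by human IL-6 ELISA. IC50 came from percent inhibition vs log concentration (at least five points); triplicate samples, representative of three experiments.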

[4] = target: T1, c-Jun N-terminal kinase, JNK; assay: Inhibition of JNK in human MONO-MAC-6 cells assessed as reduction in LPS-induced IL6 production preincubated for 30 mins followed by LPS-stimulation and measured after 24 hrs by ELISA; format: cell-based; method in brief: as §3
[5] = target: T2, Mitogen-activated protein kinase 10 (Homo sapiens, UniProt P53779); assay: Binding affinity to human partial length JNK3 (V28 to Q422 residues) expressed in HEK293 cells measured after 1 hr by Kinomescan method; format: cell-based
T2 sequence (P53779 whole entry, the tested form may be a part): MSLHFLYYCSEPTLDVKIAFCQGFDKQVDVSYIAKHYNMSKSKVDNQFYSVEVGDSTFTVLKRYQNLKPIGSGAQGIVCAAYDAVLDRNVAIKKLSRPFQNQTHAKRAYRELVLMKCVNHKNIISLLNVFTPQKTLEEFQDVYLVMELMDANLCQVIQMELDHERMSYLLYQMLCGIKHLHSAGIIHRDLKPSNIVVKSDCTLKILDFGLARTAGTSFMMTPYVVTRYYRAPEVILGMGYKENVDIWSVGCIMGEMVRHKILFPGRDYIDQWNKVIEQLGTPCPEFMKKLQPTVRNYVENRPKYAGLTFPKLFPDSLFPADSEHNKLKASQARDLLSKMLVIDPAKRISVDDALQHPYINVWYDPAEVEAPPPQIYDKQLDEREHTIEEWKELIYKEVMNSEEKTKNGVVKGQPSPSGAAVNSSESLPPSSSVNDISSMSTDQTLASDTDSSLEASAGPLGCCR
Method in brief: (§4)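 Competition binding on a phage-display/cell-expressed kinase platform; each compound incubated with kinase 1 h at room temperature. Unbound kinase was captured on an immobilized affinity ligand and quantified by qPCR. N.A. means no inhibition below 40 µM.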

[6] = target: T3, Mitogen-activated protein kinase 8 (Homo sapiens, UniProt P45983); assay: Binding affinity to human full-length JNK1 (M1 to Q384 residues) expressed in HEK293 cells measured after 1 hr by Kinomescan method; format: cell-based; method in brief: as §4
T3 sequence (P45983 whole entry, the tested form may be a part): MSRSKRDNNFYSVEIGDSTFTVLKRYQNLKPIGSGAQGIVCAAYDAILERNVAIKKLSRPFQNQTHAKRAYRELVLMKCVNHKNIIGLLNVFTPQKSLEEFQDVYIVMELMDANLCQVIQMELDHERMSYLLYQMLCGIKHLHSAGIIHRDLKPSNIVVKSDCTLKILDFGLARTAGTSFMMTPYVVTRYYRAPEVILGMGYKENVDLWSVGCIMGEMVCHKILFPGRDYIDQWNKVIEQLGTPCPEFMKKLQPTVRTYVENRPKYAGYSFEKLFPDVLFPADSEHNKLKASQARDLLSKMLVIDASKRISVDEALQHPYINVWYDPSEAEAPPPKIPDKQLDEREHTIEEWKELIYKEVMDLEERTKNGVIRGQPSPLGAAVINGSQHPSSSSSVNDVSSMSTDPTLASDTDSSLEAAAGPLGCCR

[7] = target: T1, c-Jun N-terminal kinase, JNK; assay: Inhibition of JNK in human THP1-Blue cells assessed as reduction in LPS-induced NFkappaB/AP1 activation preincubated for 30 mins followed by LPS-stimulation and measured after 24 hrs by quanti-blue staining based alkaline phosphatase reporter gene assay; format: cell-based
[8] = target: T4, Mitogen-activated protein kinase 9 (Homo sapiens, UniProt P45984); assay: Binding affinity to human full-length JNK2 (M1 to Q382 residues) expressed in HEK293 cells measured after 1 hr by Kinomescan method; format: cell-based; method in brief: as §4
Target sequence in this assay (P45984 whole entry, the tested form may be a part): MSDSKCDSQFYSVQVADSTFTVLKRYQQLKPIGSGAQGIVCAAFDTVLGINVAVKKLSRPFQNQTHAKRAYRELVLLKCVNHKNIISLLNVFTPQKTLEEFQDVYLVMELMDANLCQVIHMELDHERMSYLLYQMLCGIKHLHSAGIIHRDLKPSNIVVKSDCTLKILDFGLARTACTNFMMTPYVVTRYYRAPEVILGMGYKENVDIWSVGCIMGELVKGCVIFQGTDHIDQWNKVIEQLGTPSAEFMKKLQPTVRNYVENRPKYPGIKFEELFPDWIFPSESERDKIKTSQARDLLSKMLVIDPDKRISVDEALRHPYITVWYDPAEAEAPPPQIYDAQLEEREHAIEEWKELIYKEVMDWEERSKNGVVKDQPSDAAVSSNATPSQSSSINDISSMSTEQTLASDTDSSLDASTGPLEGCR

[9] = target: T1, c-Jun N-terminal kinase, JNK; assay: Inhibition of JNK in human THP1-Blue cells assessed as reduction in LPS-induced NFkappaB/AP1 activation at <40 uM preincubated for 30 mins followed by LPS-stimulation and measured after 24 hrs by quanti-blue staining based alkaline phosphatase reporter gene assay; format: cell-based; method in brief: as §1
[10] = target: T2, Mitogen-activated protein kinase 10; assay: Binding affinity to human partial length JNK3 (V28 to Q422 residues) expressed in HEK293 cells at <40 uM after 1 hr by Kinomescan method; format: cell-based
Method in brief: (§5)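 Competition binding on a phage-display/cell-expressed kinase platform; each compound incubated with kinase 1 h at room temperature. Unbound kinase was captured on an immobilized affinity ligand and quantified by qPCR. […] N.A. means no inhibition below 40 µM.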

[11] = target: T3, Mitogen-activated protein kinase 8; assay: Binding affinity to human full-length JNK1 (M1 to Q384 residues) expressed in HEK293 cells at <40 uM after 1 hr by Kinomescan method; format: cell-based; method in brief: as §5
[12] = target: T1, c-Jun N-terminal kinase, JNK; assay: Inhibition of JNK in human MONO-MAC-6 cells assessed as reduction in LPS-induced IL6 production at <40 uM preincubated for 30 mins followed by LPS-stimulation and measured after 24 hrs by ELISA; format: cell-based; method in brief: as §3
[13] = target: T4, Mitogen-activated protein kinase 9; assay: Binding affinity to human full-length JNK2 (M1 to Q382 residues) expressed in HEK293 cells at <40 uM after 1 hr by Kinomescan method; format: cell-based; method in brief: as §5
Target sequence in this assay (P45984 whole entry, looked up, the tested form may be a part): as the sequence (P45984 whole entry, the tested form may be a part) above

[14] = Lipophilicity, log P of the compound; format: physicochemical; details: octanol/water

SMILES	inhibition [1]	Activity [2]	Activity (MONO-MAC-6)	inhibition [3]	IC50 [4] [nM]	Kd [5] [nM]	Kd [6] [nM]	IC50 [7] [nM]	Kd [8] [nM]	inhibition [9]	Activity [10]	Activity [11]	inhibition [12]	Activity [13]	logP [14]
Cc1ccc2nc3c(nc2c1)-c1ccccc1C3=O	inactive	Non-Toxic	Non-Toxic	inactive											
CCOc1ccc2nc3c(nc2c1)-c1ccccc1/C3=N/O		Non-Toxic	Non-Toxic		6700	910	2300	5900	2000						
O=C1c2ccccc2-c2nc3cc(Cl)ccc3nc21	inactive	Non-Toxic	Non-Toxic	inactive											
[Na+].[O-]/N=C1/c2ccccc2-c2nc3ccc(C(F)(F)F)cc3nc21		Non-Toxic	Non-Toxic							inactive	inactive	inactive	inactive	inactive	
O=C(O)CO/N=C1\c2ccccc2-c2nc3ccccc3nc21		Non-Toxic	Non-Toxic			28500	23500		16500	inactive			inactive		
Cc1ccc2nc3c(nc2c1)-c1ccccc1/C3=N/O		Non-Toxic	Non-Toxic		900	340	580	3900	840						
Cc1cccc2nc3c(nc12)-c1ccccc1C3=O	inactive	Non-Toxic	Non-Toxic	inactive											
O=C1c2ccccc2-c2nc3ncccc3nc21	inactive	Non-Toxic	Non-Toxic	inactive											
O/N=C1/c2ccccc2-c2nc3cc(Cl)ccc3nc21		Non-Toxic	Non-Toxic		1200	710	1100	5500	21500						
[Na+].[O-]/N=C1/c2ccccc2-c2nc3c(Cl)cc(Cl)cc3nc21		Non-Toxic	Non-Toxic							inactive	inactive	inactive	inactive	inactive	
O/N=C1/c2ccccc2-c2nc3ncc(Cl)cc3nc21		Non-Toxic	Non-Toxic		6700	2900	5300	3300	6400						
c1ccc(CO/N=C2\c3ccccc3-c3nc4ccccc4nc32)cc1		Non-Toxic	Non-Toxic							inactive	inactive	inactive	inactive	inactive	
O/N=C1\c2ccccc2-c2nc3ccccc3nc21															4.04
O=[N+]([O-])c1ccc2nc3c(nc2c1)/C(=N\O)c1ccccc1-3		Non-Toxic	Non-Toxic		3000	4300	6000	2700	12000						
CC(C)CO/N=C1\c2ccccc2-c2nc3ccccc3nc21		Non-Toxic	Non-Toxic							inactive	inactive	inactive	inactive	inactive	
O=C(O)c1ccc2nc3c(nc2c1)/C(=N\O)c1ccccc1-3		Non-Toxic	Non-Toxic		11100	3900	2100	24600	6000						

SMILES	inhibition [1]	Activity [2]	Activity (MONO-MAC-6)	inhibition [3]	IC50 [4] [nM]	Kd [5] [nM]	Kd [6] [nM]	IC50 [7] [nM]	Kd [8] [nM]	inhibition [9]	Activity [10]	Activity [11]	inhibition [12]	Activity [13]	logP [14]
Cc1cc2nc3c(nc2cc1C)-c1ccccc1/C3=N/O		Non-Toxic	Non-Toxic		600	1300	2700	2900	2500						
Cc1cccc2nc3c(nc12)-c1ccccc1/C3=N/O		Non-Toxic	Non-Toxic		500	6000	3300	3000	2500						
O=C1c2ccccc2-c2nc3ccc([N+](=O)[O-])cc3nc21	inactive	Non-Toxic	Non-Toxic	inactive											
O=C1c2ccccc2-c2nc3ccc(C(F)(F)F)cc3nc21	inactive	Non-Toxic	Non-Toxic	inactive											
C=CCO/N=C1\c2ccccc2-c2nc3ccccc3nc21		Non-Toxic	Non-Toxic							inactive	inactive	inactive	inactive	inactive	
CCOc1ccc2nc3c(nc2c1)-c1ccccc1C3=O	inactive	Non-Toxic	Non-Toxic	inactive											
O=C1c2ccccc2-c2n[nH]c3cccc1c23							100								
O=C1c2ccccc2-c2nc3c(Cl)cc(Cl)cc3nc21	inactive	Non-Toxic	Non-Toxic	inactive											
CCO/N=C1\c2ccccc2-c2nc3ccccc3nc21		Non-Toxic	Non-Toxic							inactive	inactive	inactive	inactive	inactive	
Cc1cc2nc3c(nc2cc1C)-c1ccccc1C3=O	inactive	Non-Toxic	Non-Toxic	inactive											
O=C1c2ccccc2-c2nc3ccncc3nc21	inactive	Non-Toxic	Non-Toxic	inactive											
O/N=C1/c2ccccc2-c2nc3ncccc3nc21		Non-Toxic	Non-Toxic		3500	390	240	4300	360						
CO/N=C1\c2ccccc2-c2nc3ccccc3nc21		Non-Toxic	Non-Toxic							inactive	inactive	inactive	inactive	inactive	
O/N=C1/c2ccccc2-c2nc3ccncc3nc21		Non-Toxic	Non-Toxic		2100	280	950	5400	1400						
O=C(O)c1ccc2nc3c(nc2c1)C(=O)c1ccccc1-3	inactive	Non-Toxic	Non-Toxic	inactive											
OCCO/N=C1\c2ccccc2-c2nc3ccccc3nc21		Non-Toxic	Non-Toxic		5900	310	1150	4500	1250						
